# Legend:
# Malme-3M = test: Growth inhibition of human MALME-3M cells; format: functional; conditions: for CC50: read-out: LC50 (the source's name)
# A498 = test: Growth inhibition of human A498 cells; format: functional; conditions: for CC50: read-out: LC50 (the source's name)
# SR = test: Growth inhibition of human SR cells; format: functional; conditions: for CC50: read-out: LC50 (the source's name)
# U-251 = test: Growth inhibition of human U251 cells; format: functional; conditions: for CC50: read-out: LC50 (the source's name)
# [1] = Growth inhibition of human Hs 578T cells; format: functional; conditions: for CC50: read-out: LC50 (the source's name)
# NCI-H522 = test: Growth inhibition of human NCI-H522 cells; format: functional; conditions: for CC50: read-out: LC50 (the source's name)
# OVCAR-3 = test: Growth inhibition of human OVCAR-3 cells; format: functional; conditions: for CC50: read-out: LC50 (the source's name)
# MDA-N = test: Growth inhibition of human MDA-N cells; format: functional; conditions: for CC50: read-out: LC50 (the source's name)
# HT-29 = test: Growth inhibition of human HT-29 cells; format: functional
# NCI-H23 = test: Growth inhibition of human NCI-H23 cells; format: functional
# BT-549 = test: Growth inhibition of human BT549 cells; format: functional; conditions: for CC50: read-out: LC50 (the source's name)
# MDA-MB-435 = test: Growth inhibition of human MDA-MB-435 cells; format: functional; conditions: for CC50: read-out: LC50 (the source's name)
# [2] = Cytotoxicity against african green monkey BSC1 cells at 40 ug/disk; format: cell-based; conditions: chlorocebus aethiops, bsc-1
# Summary of the method: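 BSC-1 cells (ATCC CCL 26), a line derived from African green monkey kidney, are the host cells of the combined antiviral/cytotoxicity assay. Cytotoxicity is scored on these cells within that assay.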
# HL-60(TB) = test: Growth inhibition of human HL-60(TB) cells; format: functional; conditions: for CC50: read-out: LC50 (the source's name)
# [3] = tested on: Trichophyton mentagrophytes; test: Antimicrobial activity against Trichophyton mentagrophytes assessed per disk; format: functional
# UO-31 = test: Growth inhibition of human UO31 cells; format: functional; conditions: for CC50: read-out: LC50 (the source's name)
# OVCAR-8 = test: Growth inhibition of human OVCAR8 cells; format: functional; conditions: for CC50: read-out: LC50 (the source's name)
# NCI-H322M = test: Growth inhibition of human NCI-H322M cells; format: functional
# T47D = test: Growth inhibition of human T47D cells; format: functional; conditions: for CC50: read-out: LC50 (the source's name)
# Escherichia coli = test: Antimicrobial activity against Escherichia coli assessed per disk; format: functional
# KM12 = test: Growth inhibition of human KM12 cells; format: functional; conditions: for CC50: read-out: LC50 (the source's name)
structure (smiles),measurement,setting,value
COc1cn2c(cc1=O)C(=O)c1ccnc(CC(C)C)c1-2 [PTEROCELLIN A],GI50,Malme-3M,100 nM
same,TGI,Malme-3M,300 nM
same,CC50,Malme-3M,800 nM
same,GI50,A498,900 nM
same,TGI,A498,2.2 µM
same,CC50,A498,5.1 µM
same,GI50,SR,2000 nM
same,TGI,SR,> 100000 nM
same,CC50,SR,> 100 µM
same,GI50,U-251,2200 nM
same,TGI,U-251,7.5 µM
same,CC50,U-251,42.5 µM
same,GI50,[1],6.3 µM
same,TGI,[1],> 100 µM
same,CC50,[1],> 100 µM
same,GI50,NCI-H522,1700 nM
same,TGI,NCI-H522,3300 nM
same,CC50,NCI-H522,6.5 µM
same,GI50,OVCAR-3,1500 nM
same,TGI,OVCAR-3,4600 nM
same,CC50,OVCAR-3,19.3 µM
same,GI50,MDA-N,200 nM
same,TGI,MDA-N,400 nM
same,CC50,MDA-N,600 nM
same,GI50,HT-29,1300 nM
same,LC50,HT-29,> 100 µM
same,TGI,HT-29,7.2 µM
same,GI50,NCI-H23,300 nM
same,LC50 (concentration causing 50% net cell kill),NCI-H23,6.1 µM
same,TGI,NCI-H23,1000 nM
same,GI50,BT-549,1700 nM
same,TGI,BT-549,4 µM
same,CC50,BT-549,9.3 µM
same,GI50,MDA-MB-435,200 nM
same,TGI,MDA-MB-435,300 nM
same,CC50,MDA-MB-435,600 nM
same,Activity,[2],Toxic
same,GI50,HL-60(TB),3000 nM
same,TGI,HL-60(TB),> 100 µM
same,CC50,HL-60(TB),> 100 µM
same,MIC,[3],3.9 µg
same,GI50,UO-31,2200 nM
same,TGI,UO-31,6.1 µM
same,CC50,UO-31,22.2 µM
same,GI50,OVCAR-8,2200 nM
same,TGI,OVCAR-8,17.6 µM
same,CC50,OVCAR-8,> 100 µM
same,GI50,NCI-H322M,1600 nM
same,LC50 (concentration killing 50% of cells),NCI-H322M,5.6 µM
same,TGI,NCI-H322M,3000 nM
same,GI50,T47D,1800 nM
same,TGI,T47D,6.5 µM
same,CC50,T47D,> 100 µM
same,MIC,Escherichia coli,>60 µg
same,GI50,KM12,1600 nM
same,TGI,KM12,3400 nM
same,CC50,KM12,7.3 µM
COc1cn2c(cc1=O)C(=O)c1ccnc(Cc3ccccc3)c1-2 [PTEROCELLIN B],GI50,Malme-3M,30 nM
same,TGI,Malme-3M,100 nM
same,CC50,Malme-3M,300 nM
same,GI50,A498,1900 nM
same,TGI,A498,4 µM
same,CC50,A498,8.5 µM
same,GI50,SR,200 nM
same,TGI,SR,1300 nM
same,CC50,SR,3.7 µM
same,GI50,U-251,1000 nM
same,TGI,U-251,2.2 µM
same,CC50,U-251,4.7 µM
same,GI50,[1],5.1 µM
same,TGI,[1],> 100 µM
same,CC50,[1],> 100 µM
same,GI50,NCI-H522,1100 nM
same,TGI,NCI-H522,2400 nM
same,CC50,NCI-H522,5.2 µM
same,GI50,OVCAR-3,200 nM
same,TGI,OVCAR-3,600 nM
same,CC50,OVCAR-3,3.2 µM
same,GI50,MDA-N,200 nM
same,TGI,MDA-N,300 nM
same,CC50,MDA-N,600 nM
same,GI50,HT-29,500 nM
same,LC50,HT-29,27.3 µM
same,TGI,HT-29,3.2 µM
same,GI50,NCI-H23,100 nM
same,LC50 (concentration causing 50% net cell kill),NCI-H23,0.7 µM
same,TGI,NCI-H23,300 nM
same,GI50,BT-549,1500 nM
same,TGI,BT-549,2.9 µM
same,CC50,BT-549,5.6 µM
same,GI50,MDA-MB-435,200 nM
same,TGI,MDA-MB-435,300 nM
same,CC50,MDA-MB-435,600 nM
same,Activity,[2],Toxic
same,GI50,HL-60(TB),1000 nM
same,TGI,HL-60(TB),5.1 µM
same,CC50,HL-60(TB),43.5 µM
same,MIC,[3],3.9 µg
same,GI50,UO-31,1300 nM
same,TGI,UO-31,2.8 µM
same,CC50,UO-31,5.7 µM
same,GI50,OVCAR-8,700 nM
same,TGI,OVCAR-8,7.6 µM
same,CC50,OVCAR-8,84.8 µM
same,GI50,NCI-H322M,1100 nM
same,LC50 (concentration killing 50% of cells),NCI-H322M,4.7 µM
same,TGI,NCI-H322M,2200 nM
same,GI50,T47D,1300 nM
same,TGI,T47D,3.2 µM
same,CC50,T47D,> 100 µM
same,MIC,Escherichia coli,>60 µg
same,GI50,KM12,600 nM
same,TGI,KM12,1900 nM
same,CC50,KM12,4.5 µM

# — ChEMBL document CHEMBL1146569, “The pterocellins, novel bioactive alkaloids from the marine bryozoan Pterocella vesiculosa” (J Nat Prod, 2003)
